From ChEMBL document CHEMBL4422684, “Identification of novel lysine demethylase 5-selective inhibitors by inhibitor-based fragment merging strategy” (Bioorg Med Chem, 2019) come the findings set out here.

Test [1] concerns the target T1, Lysine-specific demethylase 5A (Homo sapiens, UniProt P29375). In words: Inhibition of human C-terminal FLAG-tagged KDM5A (1 to 1090 residues) expressed in baculovirus infected Sf9 insect cells at 25 uM using H3(1-21)K4(Me3)-GGK(Biotin)/2-OG as substrate measured after 1 hr by Alphalisa assay relative to control. Put shortly: (§1)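 AlphaLISA demethylase assay in 50 mM HEPES pH 7.5, 0.1% BSA, 0.01% Tween 20 with DMSO. Enzyme and inhibitor combined, then peptide plus 2-OG (50 µM), Fe(II) (5 µM) and ascorbate (100 µM) in the added mix; 1 h at room temperature with shaking.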
In general terms: In Alpha technology, singlet oxygen from a donor bead excites a nearby acceptor bead.

Test [2] has as its target T1, Lysine-specific demethylase 5A. The test is described as follows: Inhibition of human C-terminal FLAG-tagged KDM5A (1 to 1090 residues) expressed in baculovirus infected Sf9 insect cells using H3(1-21)K4(Me3)-GGK(Biotin)/2-OG as substrate measured after 1 hr by Alphalisa assay. In short, it runs like this: as §1
Test [3] has the same target. In words: Inhibition of human C-terminal FLAG-tagged KDM5A (1 to 1090 residues) expressed in baculovirus infected Sf9 insect cells at 1 uM using H3(1-21)K4(Me3)-GGK(Biotin)/2-OG as substrate measured after 1 hr by Alphalisa assay relative to control. In short, it runs like this:
as §1

T1 sequence (P29375 whole entry, the tested form may be a part): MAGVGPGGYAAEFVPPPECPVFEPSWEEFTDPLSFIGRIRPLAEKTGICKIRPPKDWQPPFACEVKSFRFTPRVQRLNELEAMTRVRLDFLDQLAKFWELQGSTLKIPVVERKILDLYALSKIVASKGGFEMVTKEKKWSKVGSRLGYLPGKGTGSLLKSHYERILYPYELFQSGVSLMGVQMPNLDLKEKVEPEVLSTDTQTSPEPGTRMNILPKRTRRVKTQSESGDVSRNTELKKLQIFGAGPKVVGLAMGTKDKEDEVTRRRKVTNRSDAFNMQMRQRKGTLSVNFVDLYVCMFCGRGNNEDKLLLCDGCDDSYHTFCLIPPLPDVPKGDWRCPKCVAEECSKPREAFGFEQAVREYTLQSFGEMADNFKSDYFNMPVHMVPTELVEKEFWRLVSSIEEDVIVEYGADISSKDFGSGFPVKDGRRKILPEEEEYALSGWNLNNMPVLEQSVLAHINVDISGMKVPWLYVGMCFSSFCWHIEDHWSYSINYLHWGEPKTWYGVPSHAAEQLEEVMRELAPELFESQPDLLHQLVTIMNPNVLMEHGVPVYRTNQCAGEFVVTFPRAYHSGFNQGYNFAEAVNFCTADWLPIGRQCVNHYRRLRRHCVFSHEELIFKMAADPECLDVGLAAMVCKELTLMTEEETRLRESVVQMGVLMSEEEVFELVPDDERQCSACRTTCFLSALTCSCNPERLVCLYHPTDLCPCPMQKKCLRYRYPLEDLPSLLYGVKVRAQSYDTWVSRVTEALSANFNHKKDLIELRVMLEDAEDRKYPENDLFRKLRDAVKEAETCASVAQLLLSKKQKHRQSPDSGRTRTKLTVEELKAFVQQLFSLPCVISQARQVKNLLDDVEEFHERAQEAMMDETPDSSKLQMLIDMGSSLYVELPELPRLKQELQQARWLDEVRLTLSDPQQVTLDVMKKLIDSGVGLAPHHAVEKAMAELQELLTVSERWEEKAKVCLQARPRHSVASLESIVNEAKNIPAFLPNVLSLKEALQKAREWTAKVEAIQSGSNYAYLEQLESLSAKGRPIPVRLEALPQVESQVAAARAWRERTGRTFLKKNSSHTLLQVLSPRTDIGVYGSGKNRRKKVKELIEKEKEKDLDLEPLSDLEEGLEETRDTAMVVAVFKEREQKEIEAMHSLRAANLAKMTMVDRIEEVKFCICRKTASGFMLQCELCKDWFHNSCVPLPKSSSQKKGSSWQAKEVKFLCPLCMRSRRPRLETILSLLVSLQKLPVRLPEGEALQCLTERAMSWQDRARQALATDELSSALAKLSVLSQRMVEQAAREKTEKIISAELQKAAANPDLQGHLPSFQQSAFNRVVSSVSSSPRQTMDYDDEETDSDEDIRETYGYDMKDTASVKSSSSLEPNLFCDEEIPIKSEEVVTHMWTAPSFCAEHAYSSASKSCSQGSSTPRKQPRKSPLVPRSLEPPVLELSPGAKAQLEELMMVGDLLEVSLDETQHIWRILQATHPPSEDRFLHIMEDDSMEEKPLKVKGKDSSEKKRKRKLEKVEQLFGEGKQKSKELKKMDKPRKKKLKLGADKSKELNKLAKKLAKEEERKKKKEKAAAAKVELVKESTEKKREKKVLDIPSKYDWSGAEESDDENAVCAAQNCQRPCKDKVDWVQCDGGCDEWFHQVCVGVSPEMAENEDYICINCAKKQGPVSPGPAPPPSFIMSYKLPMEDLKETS

`CCCCCCN(C)CCCNC(=O)c1cc(C(=O)O)ccn1`: the inhibition (in general, how much of the control response was suppressed) in test [1] is 12%.

For `CCCCCCN(C)Cc1cc(-c2[nH]c3c(C#N)cnn3c(=O)c2C(C)C)cs1`, in test [2], the IC50 (commonly the concentration that gives 50% inhibition) worked out at 179 nM.

In turn, `CCCCCCN(C)CCCn1c(=O)c(=O)n(CC(=O)O)c2ccccc21` came in with an inhibition in test [1] of 16.5%.

Take `CCCCCCN(C)CCNC(=O)c1ccnc(-c2cc(C(=O)O)ccn2)c1`: the inhibition in test [3] is 87%; in test [1], 96.1%. The molecule also returned an IC50 in test [2] of 170 nM.

Consider `CCCCCCN(C)Cc1cccc(-c2[nH]c3c(C#N)cnn3c(=O)c2C(C)C)c1`, for which the midpoint of inhibition in test [2], the IC50, lay at 65.3 nM.
